Measured values reported in ChEMBL document CHEMBL1132971, “New azolidinediones as inhibitors of protein tyrosine phosphatase 1B with antihyperglycemic properties” (J Med Chem, 2000).
Calls of active or inactive are those of the source. The rule behind the calls is not given here.

How the values were obtained:
[1] = molecular target: T1, Tyrosine-protein phosphatase non-receptor type 1 (Rattus norvegicus) (UniProt P20417); assay: Inhibition of PTPase (PTP1B) activity in rat hepatic membrane at 50 uM concentration, using pNPP as the substrate; type: cell membranes; settings: Liver
T1 sequence (whole entry): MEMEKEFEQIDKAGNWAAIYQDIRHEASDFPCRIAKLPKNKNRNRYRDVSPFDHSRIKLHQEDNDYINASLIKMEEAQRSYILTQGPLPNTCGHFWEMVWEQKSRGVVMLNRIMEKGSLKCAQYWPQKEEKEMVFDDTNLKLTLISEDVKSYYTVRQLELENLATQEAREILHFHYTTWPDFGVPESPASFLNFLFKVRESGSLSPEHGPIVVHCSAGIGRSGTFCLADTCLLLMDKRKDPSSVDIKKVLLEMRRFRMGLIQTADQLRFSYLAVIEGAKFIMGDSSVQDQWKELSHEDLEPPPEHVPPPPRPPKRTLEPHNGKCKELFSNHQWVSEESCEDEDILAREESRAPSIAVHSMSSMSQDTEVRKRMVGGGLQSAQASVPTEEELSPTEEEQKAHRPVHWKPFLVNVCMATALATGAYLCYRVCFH
Method in brief: (§1)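 Liver membranes from male Sprague-Dawley rats (100-150 g), about 30 µg protein per well. Preincubated 10 min at 37 °C with compound in 1.25% DMSO in 50 mM HEPES pH 7.4. Then 6.33 mM pNPP for 30 min at 37 °C, stopped with NaOH. p-Nitrophenol read at 410 nm. Run in triplicate. Reported as percent of untreated control.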

[2] = molecular target: T2, Tyrosine-protein phosphatase non-receptor type 1 (Rattus norvegicus, UniProt P20417); assay: Inhibition of PTPase activity using recombinant Protein-tyrosine phosphatase 1B as the enzyme and IR-triphosphopeptide as substrate
T2 sequence (P20417 whole entry): T1 sequence (whole entry)

[3] = molecular target: T1, Tyrosine-protein phosphatase non-receptor type 1 (Rattus norvegicus); assay: Inhibition of Protein-tyrosine phosphatase 1B activity in rat hepatic membrane at a concentration of 50 uM using pNPP as the substrate; type: cell membranes; settings: Liver; method in brief: as §1
[4] = molecular target: T2, Tyrosine-protein phosphatase non-receptor type 1; assay: Inhibition of PTPase activity using recombinant r-PTP1B as the enzyme and IR-triphosphopeptide as substrate
Method in brief: (§2)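 Rat recombinant PTP1B in 33 mM TRIS-HCl, 2 mM EDTA, 50 mM β-mercaptoethanol, pH 7.4 (about 1000-2000 nmol/min/mg). Preincubated 10 min at 37 °C with or without compound in HEPES buffer pH 7.4. Released phosphate read by malachite green-ammonium molybdate at 650 nm against a phosphate standard. Quadruplicates. IC50 by four-parameter logistic fit.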

Mus musculus [5] = assay: Evaluated for their ability to decrease plasma insulin levels in mouse at a dose 100 mg/kg/day; **p indicates <0.01; type: functional
Method in brief: (§3)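 Mice dosed orally once daily for 4 days; plasma glucose and insulin measured and expressed as percent change versus a vehicle-treated group (mean ± SE, 4-6 mice/group). NS is generally less than -15% change. Significance is versus vehicle-treated mice.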

Mus musculus [6] = assay: Evaluated in vivo for their ability to decrease plasma glucose levels in diabetic C57BL/KsJ db/db mouse at a dose 100 mg/kg/day; *p indicates <0.05; type: functional; method in brief: as §3
Mus musculus [7] = assay: (§4) Evaluated in vivo for their ability to decrease plasma glucose levels in diabetic C57BL/KsJ ob/ob mouse at a dose 100 mg/kg/day; **p indicates <0.01; type: functional
Method in brief: (§5)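 Diabetic db/db or ob/ob mice dosed orally once daily for 4 days. Plasma glucose and insulin reported as percent change from a vehicle-treated group. 4-6 mice per group. Significance set at p < 0.05 or p < 0.01 versus vehicle; NS means generally less than -15% change.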

Mus musculus [8] = assay: Evaluated for their ability to decrease plasma insulin levels in mouse at a dose 100 mg/kg/day.; NS is non significant; type: functional, organism-based; method in brief: as §5
Mus musculus [9] = assay: Evaluated in vivo for their ability to decrease plasma glucose levels in diabetic C57BL/KsJ ob/ob mouse at a dose 100 mg/kg/day; NS is non significant; type: functional, organism-based; method in brief: as §5
[10] = molecular target: T2, Tyrosine-protein phosphatase non-receptor type 1; assay: Inhibition of PTPase activity in rat hepatic membrane at a concentration of 50 uM using pNPP as the substrate; type: cell membranes, Liver; method in brief: as §1
[11] = molecular target: T1, Tyrosine-protein phosphatase non-receptor type 1 (Rattus norvegicus); assay: Inhibition of PTPase activity using recombinant r-PTP1B as the enzyme and IR-triphosphopeptide as substrate at 50 uM; method in brief: as §2
Mus musculus [12] = assay: Evaluated for their ability to decrease plasma insulin levels in mouse at a dose 70 mg/kg/day; NS is not significant; type: functional, organism-based; method in brief: as §5
Mus musculus [13] = assay: Evaluated in vivo for their ability to decrease plasma glucose levels in diabetic C57BL/KsJ db/db mouse at a dose 100 mg/kg/day; NS is not significant; type: functional, organism-based; method in brief: as §5
Mus musculus [14] = assay: Evaluated in vivo for their ability to decrease plasma glucose levels in diabetic C57BL/KsJ ob/ob mouse at a dose 70 mg/kg/day; NS is not significant; type: functional, organism-based; method in brief: as §5
[15] = molecular target: T1, Tyrosine-protein phosphatase non-receptor type 1 (Rattus norvegicus); assay: Inhibition of PTPase activity using recombinant Protein-tyrosine phosphatase 1B as the enzyme and IR-triphosphopeptide as substrate at 50 uM
Method in brief: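 Recombinant rat PTP1B (human 321-aa form assayed the same way), activity about 1000-2000 nmol/min/mg, preincubated with compound for 10 min at 37 °C in HEPES pH 7.4. The reaction is started with 50 µM triphosphorylated insulin receptor 1142-1153 dodecapeptide and run 30 min at 37 °C. Released phosphate read by malachite green-molybdate at 650 nm, in quadruplicate. Result is percent inhibition versus control.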

Mus musculus [16] = assay: Evaluated in vivo for their ability to decrease plasma glucose levels in diabetic C57BL/KsJ db/db mouse at a dose 100 mg/kg/day; NS is non significant, generally less than - 15% change; type: functional, organism-based; method in brief: as §5
[17] = molecular target: T3, Tyrosine-protein phosphatase non-receptor type 1 (Mus musculus) (UniProt P35821); assay: In vivo ability to decrease plasma glucose levels in diabetic C57BL/KsJ ob/ob mouse at a dose 100 mg/kg/day; type: functional, organism-based; method in brief: as §5
T3 sequence (whole entry): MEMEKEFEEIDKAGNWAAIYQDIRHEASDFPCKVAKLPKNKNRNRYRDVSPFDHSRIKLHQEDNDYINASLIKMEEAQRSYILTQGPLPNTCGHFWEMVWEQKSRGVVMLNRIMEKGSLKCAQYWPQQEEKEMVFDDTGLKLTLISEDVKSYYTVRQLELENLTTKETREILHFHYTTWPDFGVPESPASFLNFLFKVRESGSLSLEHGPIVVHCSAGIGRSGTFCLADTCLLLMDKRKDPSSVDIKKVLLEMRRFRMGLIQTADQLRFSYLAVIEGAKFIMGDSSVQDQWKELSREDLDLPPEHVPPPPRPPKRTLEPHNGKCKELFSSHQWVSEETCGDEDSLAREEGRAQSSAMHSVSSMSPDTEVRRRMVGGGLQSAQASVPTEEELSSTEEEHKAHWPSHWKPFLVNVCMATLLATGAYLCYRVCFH

[18] = molecular target: T2, Tyrosine-protein phosphatase non-receptor type 1; assay: Inhibition of PTPase activity using recombinant r-PTP1B and IR-triphosphopeptide as substrate; ND is no data.; method in brief: as §2
[19] = molecular target: T3, Tyrosine-protein phosphatase non-receptor type 1 (Mus musculus); assay: Ability to decrease plasma insulin levels in mouse at a dose 100 mg/kg/day; type: functional, organism-based; method in brief: as §5
Mus musculus [20] = assay: Evaluated in vivo for their ability to decrease plasma glucose levels in diabetic C57BL/KsJ db/db mouse at a dose 100 mg/kg/day. *p indicates <0.05; type: functional; method in brief: as §3
Mus musculus [21] = assay: as §4; type: functional; method in brief: as §3; remark: listed apart in the source
[22] = molecular target: T4, Tyrosine-protein phosphatase non-receptor type 1 (Homo sapiens) (UniProt P18031); assay: % inhibition of PTPase activity, recombinant human Protein-tyrosine phosphatase 1B as the enzyme at a concentration 50 uM
T4 sequence (whole entry): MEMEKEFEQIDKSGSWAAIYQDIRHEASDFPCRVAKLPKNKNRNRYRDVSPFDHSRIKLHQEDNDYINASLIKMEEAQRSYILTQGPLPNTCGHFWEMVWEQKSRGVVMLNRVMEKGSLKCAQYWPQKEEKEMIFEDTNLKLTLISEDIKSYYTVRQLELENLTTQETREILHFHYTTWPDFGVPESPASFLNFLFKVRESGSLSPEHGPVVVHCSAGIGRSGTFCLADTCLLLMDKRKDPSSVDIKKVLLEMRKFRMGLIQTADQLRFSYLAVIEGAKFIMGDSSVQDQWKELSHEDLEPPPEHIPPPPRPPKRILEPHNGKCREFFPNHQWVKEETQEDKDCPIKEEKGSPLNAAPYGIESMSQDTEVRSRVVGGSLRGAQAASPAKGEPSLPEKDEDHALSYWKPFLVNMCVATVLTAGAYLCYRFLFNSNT
Method in brief: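 Human recombinant PTP1B (321 aa form) dephosphorylating IR-triphosphopeptide (pY1146/1150/1151), 50 µM final. Run as for the rat enzyme: 10 min preincubation with compound at 37 °C, pH 7.4, then 30 min reaction at 37 °C. Phosphate read by malachite green-ammonium molybdate at 650 nm. Quadruplicates. IC50 by four-parameter logistic regression.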

Mus musculus [23] = assay: Evaluated in vivo for their ability to decrease plasma glucose levels in diabetic C57BL/KsJ db/db mouse at a dose 100 mg/kg/day; type: functional; method in brief: as §5

Question: How did the inhibition [1] turn out when CCCC/C(=C\Cn1oc(=O)[nH]c1=O)c1cccc(OCc2cc(Cl)cc(Cl)c2)c1 was run?
Answer: Its inhibition is 57%.

Question: And the IC50 [2]?
Answer: The IC50 was 1.8 µM.

Question: And the inhibition [3]?
Answer: Its inhibition is 61%.

Question: And the IC50 [4]?
Answer: The IC50 was 0.8 µM.

Question: With C/C(=C\Cn1oc(=O)[nH]c1=O)c1cccc(OCc2nc(-c3ccccc3)oc2C)c1 (stereo in doubt; 49) as the compound, how does the Decrease (Mus musculus [5]) read?
Answer: The Decrease was 76%.

Question: And the Decrease (Mus musculus [6])?
Answer: The Decrease was 28%.

Question: And the Decrease (Mus musculus [7])?
Answer: The Decrease was 39%.

Question: With Cc1oc(-c2ccc(C(F)(F)F)cc2)nc1COc1cccc(/C(=C/Cn2oc(=O)[nH]c2=O)C(C)(C)C)c1 as the compound, how does the Decrease (Mus musculus [8]) read?
Answer: The Decrease was “inactive”.

Question: And the Decrease (Mus musculus [9])?
Answer: The Decrease was “inactive”.

Question: What about the Inhibition % [10] of the same compound?
Answer: Its Inhibition % is 24%.

Question: What about the inhibition [11] of the same compound?
Answer: The inhibition was 0.6%.

Question: What does the source list for C/C(=C\C=C\Cn1oc(=O)[nH]c1=O)c1cccc(OCc2nc(-c3ccccc3)oc2C)c1?
Answer: Decrease (Mus musculus [12]): inactive; Decrease (Mus musculus [13]): inactive; Decrease (Mus musculus [14]): inactive; inhibition [15]: 1.4%; inhibition [3]: 57%

Question: Which results are given for C/C(=C\CC1OC(=O)NC1=O)c1cccc(OCCc2nc(-c3ccccc3)oc2C)c1 (configuration not stated)?
Answer: Decrease (Mus musculus [16]): inactive; Decrease [17]: Not significant; inhibition [1]: 36%; IC50 [18]: Not significant; Decrease [19]: Not significant

Question: How did the Decrease (Mus musculus [5]) turn out when CCC/C(=C\Cn1oc(=O)[nH]c1=O)c1cccc(OCc2nc(-c3ccc(C(F)(F)F)cc3)oc2C)c1 was run?
Answer: The Decrease was 82%.

Question: What about the Decrease (Mus musculus [20]) of the same compound?
Answer: Its Decrease is 59%.

Question: And the Decrease (Mus musculus [21])?
Answer: Its Decrease is 58%.

Question: What about the inhibition [22] of the same compound?
Answer: The inhibition was 1.9%.

Question: What about the inhibition [15] of the same compound?
Answer: The inhibition was 2%.

Question: And the inhibition [3]?
Answer: The inhibition was 58%.

Question: Which results are given for Cc1oc(-c2ccc(OC(F)(F)F)cc2)nc1COc1cccc(C(C)CCn2oc(=O)[nH]c2=O)c1 (configuration not stated)?
Answer: Decrease (Mus musculus [23]): 41%; Decrease [17]: Not significant; inhibition [1]: 47%; IC50 [18]: Not significant; Decrease [19]: Not significant
